Laboratory results published in ChEMBL document CHEMBL4138312 (J Med Chem, 2018).

Assays:
[1] = biological target: T1, Tyrosine-protein kinase JAK1 (Homo sapiens, UniProt P23458); test: Inhibition of JAK1 in human NCI-H1975 cells assessed as reduction in STAT3 phosphorylation after 1 hr by ELISA; type: cell-based
Outline: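 Cellular mode-of-action assay in NCI-H1975 cells, read as inhibition of STAT3 phosphorylation. EC50 was derived.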

[2] = Half life in CD1 mouse at 10 mg/kg, po administered via gavage by LC/MS/MS analysis; type: ADME, organism-based; conditions: in vivo
Outline: (§1)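 Mouse pharmacokinetics after oral dosing at 10 or 50 mg/kg. The 10 mg/kg dose was given in 10% HPbCD + 5% dextrose in WFI at pH 4. The 50 mg/kg dose was given in 5% SBECD in WFI at pH 2. Plasma exposure (AUC), half-life and oral bioavailability were derived.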

[3] = AUC in CD1 mouse at 50 mg/kg, po administered via gavage by LC/MS/MS analysis; type: ADME, organism-based; conditions: in vivo; outline: as §1
[4] = Half life in CD1 mouse at 3 mg/kg, iv by LC/MS/MS analysis; type: ADME, organism-based; conditions: in vivo
Outline: (§2)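 Mouse pharmacokinetics after a single iv dose of 3 mg/kg in 10% HPbCD + 5% dextrose in WFI at pH 4. Plasma clearance, half-life and steady-state volume of distribution were derived.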

[5] = biological target: T1, Tyrosine-protein kinase JAK1; test: Inhibition of cytoplasmic recombinant human GST-tagged JAK1 (886 to 1154 residues) expressed in baculovirus at 1 uM
Outline: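 Single-concentration screen at 1 μM across a panel of 386 kinases to profile broad kinase selectivity.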

[6] = biological target: Non-receptor tyrosine-protein kinase TYK2 (Homo sapiens, UniProt P29597); test: Inhibition of recombinant human N-terminal GST-tagged TYK2 (871 to 1187 residues) expressed in baculovirus expression system using 5FAM-GEEPLYWSFPAKKK-NH2 as substrate after 10 mins by caliper assay
Outline: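 Biochemical kinase inhibition IC50 measured at 5 mM ATP. Values are the geometric mean of at least two independent experiments.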

[7] = Clearance in CD1 mouse at 3 mg/kg, iv by LC/MS/MS analysis; type: ADME, organism-based; conditions: in vivo; outline: as §2
[8] = biological target: T2, Serine/threonine-protein kinase D1 (Homo sapiens) (UniProt Q15139); test: Inhibition of recombinant human full length GST-tagged PRKD1 expressed in baculovirus at 1 uM
T2 sequence (whole entry): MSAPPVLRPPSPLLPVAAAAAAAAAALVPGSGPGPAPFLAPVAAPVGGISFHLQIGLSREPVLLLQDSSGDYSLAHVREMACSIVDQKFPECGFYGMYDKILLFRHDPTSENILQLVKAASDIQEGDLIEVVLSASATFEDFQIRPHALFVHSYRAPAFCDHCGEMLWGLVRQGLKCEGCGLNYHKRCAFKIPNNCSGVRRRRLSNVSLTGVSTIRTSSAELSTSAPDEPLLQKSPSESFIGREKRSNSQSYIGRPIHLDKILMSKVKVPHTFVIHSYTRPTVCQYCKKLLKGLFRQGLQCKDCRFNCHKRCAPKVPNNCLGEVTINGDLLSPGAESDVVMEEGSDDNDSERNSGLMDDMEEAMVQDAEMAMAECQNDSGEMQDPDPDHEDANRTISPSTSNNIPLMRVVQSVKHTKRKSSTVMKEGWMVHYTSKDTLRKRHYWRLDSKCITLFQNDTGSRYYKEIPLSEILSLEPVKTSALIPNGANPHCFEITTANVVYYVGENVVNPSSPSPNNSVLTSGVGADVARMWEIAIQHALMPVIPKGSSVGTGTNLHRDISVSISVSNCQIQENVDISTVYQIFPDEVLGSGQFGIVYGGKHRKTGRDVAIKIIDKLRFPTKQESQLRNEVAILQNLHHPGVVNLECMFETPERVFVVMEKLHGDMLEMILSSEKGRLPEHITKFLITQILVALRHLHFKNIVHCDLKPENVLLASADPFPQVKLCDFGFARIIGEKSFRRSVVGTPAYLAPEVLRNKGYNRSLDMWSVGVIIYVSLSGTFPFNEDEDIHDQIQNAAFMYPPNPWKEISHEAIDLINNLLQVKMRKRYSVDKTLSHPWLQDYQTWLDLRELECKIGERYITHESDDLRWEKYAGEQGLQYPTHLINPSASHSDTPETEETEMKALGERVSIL
Outline: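 Kinase panel of 386 kinases, each screened at a single concentration of 1 μM.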

A549 = test: Antiproliferative activity against human A549 cells after 48 hrs by Alamar Blue based assay; type: functional; conditions: A549, 48 h
Outline: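 Antiproliferation assay in A549 cells, reported as GI50.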

Mus musculus = test: In vivo inhibition of JAK1 in tumors of human NCI-H1975 cells xenografted in NCr nude mouse assessed as decrease in STAT3 phosphorylation at 50 mg/kg, po after 2 hrs by ELISA; type: functional, organism-based
Outline: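 NCI-H1975 xenograft-bearing mice received single oral gavage doses of 1, 3, 10, 30, 50 or 100 mg/kg. Animals were sacrificed at 2 h, with an extra 6 h group at 50 mg/kg. Tumour pSTAT3 was measured as % inhibition, and plasma drug concentration was measured in parallel. Significance was tested by Student's t-test versus vehicle control.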

T1 sequence (P23458 whole entry): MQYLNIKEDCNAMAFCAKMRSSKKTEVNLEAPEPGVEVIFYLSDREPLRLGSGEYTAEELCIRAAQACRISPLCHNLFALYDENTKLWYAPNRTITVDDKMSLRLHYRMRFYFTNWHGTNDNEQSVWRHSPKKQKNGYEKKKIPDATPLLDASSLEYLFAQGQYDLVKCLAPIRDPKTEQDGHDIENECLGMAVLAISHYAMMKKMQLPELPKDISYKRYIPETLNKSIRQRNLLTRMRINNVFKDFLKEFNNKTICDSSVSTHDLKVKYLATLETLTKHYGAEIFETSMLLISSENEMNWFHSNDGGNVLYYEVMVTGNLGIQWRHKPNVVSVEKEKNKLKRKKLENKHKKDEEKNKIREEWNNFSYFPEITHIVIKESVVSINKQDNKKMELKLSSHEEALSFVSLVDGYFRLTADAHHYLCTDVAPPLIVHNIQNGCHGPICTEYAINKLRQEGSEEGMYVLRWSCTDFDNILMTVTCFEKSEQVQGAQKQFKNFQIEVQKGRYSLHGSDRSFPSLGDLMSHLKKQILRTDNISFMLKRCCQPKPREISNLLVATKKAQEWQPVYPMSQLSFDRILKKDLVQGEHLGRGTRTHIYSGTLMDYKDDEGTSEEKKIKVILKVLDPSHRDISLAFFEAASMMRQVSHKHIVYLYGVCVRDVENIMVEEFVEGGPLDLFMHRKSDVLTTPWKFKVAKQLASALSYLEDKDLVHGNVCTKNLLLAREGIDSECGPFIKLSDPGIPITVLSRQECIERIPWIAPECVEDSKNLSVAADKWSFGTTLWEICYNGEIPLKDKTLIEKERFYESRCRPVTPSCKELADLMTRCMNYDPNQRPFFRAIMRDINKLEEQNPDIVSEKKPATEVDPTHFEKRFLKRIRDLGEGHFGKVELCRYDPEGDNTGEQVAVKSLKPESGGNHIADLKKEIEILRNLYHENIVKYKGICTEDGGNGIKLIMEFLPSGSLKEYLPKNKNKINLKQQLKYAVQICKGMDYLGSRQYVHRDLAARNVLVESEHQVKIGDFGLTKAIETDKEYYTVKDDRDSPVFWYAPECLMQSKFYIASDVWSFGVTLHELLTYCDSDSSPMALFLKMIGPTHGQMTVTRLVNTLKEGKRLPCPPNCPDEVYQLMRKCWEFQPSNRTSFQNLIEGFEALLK
Sequence of Non-receptor tyrosine-protein kinase TYK2 (P29597 whole entry, the tested form may be a part): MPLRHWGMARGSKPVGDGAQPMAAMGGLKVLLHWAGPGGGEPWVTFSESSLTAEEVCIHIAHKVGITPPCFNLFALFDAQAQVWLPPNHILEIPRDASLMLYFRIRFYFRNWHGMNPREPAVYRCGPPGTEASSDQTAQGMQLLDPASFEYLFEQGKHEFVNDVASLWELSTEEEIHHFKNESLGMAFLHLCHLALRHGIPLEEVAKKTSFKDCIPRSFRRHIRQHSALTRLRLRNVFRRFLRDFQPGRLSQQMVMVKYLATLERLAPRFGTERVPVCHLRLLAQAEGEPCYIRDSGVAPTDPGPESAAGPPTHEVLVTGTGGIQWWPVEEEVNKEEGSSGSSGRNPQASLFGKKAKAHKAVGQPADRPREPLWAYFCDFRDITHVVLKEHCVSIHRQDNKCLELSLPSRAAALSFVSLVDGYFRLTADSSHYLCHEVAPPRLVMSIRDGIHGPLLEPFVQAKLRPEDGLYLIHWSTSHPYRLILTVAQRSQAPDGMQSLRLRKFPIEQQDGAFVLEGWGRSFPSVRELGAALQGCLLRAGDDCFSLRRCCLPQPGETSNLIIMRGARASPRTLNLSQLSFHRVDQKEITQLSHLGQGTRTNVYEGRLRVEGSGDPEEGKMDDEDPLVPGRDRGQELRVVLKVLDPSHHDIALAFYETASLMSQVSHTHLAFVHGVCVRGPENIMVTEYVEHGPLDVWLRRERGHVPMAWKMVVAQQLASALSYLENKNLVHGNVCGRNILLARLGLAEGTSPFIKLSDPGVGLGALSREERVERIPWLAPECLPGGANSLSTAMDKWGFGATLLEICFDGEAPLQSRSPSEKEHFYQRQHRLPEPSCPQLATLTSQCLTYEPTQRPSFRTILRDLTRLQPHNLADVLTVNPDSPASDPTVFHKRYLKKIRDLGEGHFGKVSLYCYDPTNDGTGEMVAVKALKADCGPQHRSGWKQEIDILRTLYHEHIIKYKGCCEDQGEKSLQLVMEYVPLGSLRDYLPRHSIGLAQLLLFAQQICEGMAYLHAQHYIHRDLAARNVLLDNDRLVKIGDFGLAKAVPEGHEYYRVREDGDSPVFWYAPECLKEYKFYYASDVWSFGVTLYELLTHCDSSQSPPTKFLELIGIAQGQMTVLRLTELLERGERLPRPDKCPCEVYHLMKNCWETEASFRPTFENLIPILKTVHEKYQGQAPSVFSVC

EC50 [1]: 0.03 µM
half-life [2]: 4.7 h
AUC [3]: 18.9 µM·h
half-life [4]: 2.4 h
inhibition [5]: 100%
IC50 [6]: > 30 µM
clearance [7]: 68.7 mL/min/kg
inhibition [8]: 73%
GI50 (A549): > 10 µM
Structure (SMILES): CC[C@@H](C)Nc1nc(Nc2cc(N3C[C@@H]4C[C@H]3CN4C)cnc2F)ncc1C
inhibition (Mus musculus): Dose-dependent effect
